Data as given in ChEMBL document CHEMBL4364301 (Eur J Med Chem, 2019).

How the values were obtained:
Type in all cases: functional
DU-145 = assay: Antiproliferative activity against human DU145 cells assessed as reduction in cell growth incubated for 96 hrs by propidium iodide based 2D monolayer assay; conditions: DU-145, 96 h
Summary of the method: (§1)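 After 24 h recovery, compound in medium or medium alone (control wells) was added at 10 half-log concentrations from 0.0032 to 100 µM, in triplicate, with at most 0.3% DMSO. After 96 h, wells were PBS-washed, stained with 7 µg/ml PI and 0.1% Triton X-100, and fluorescence read at 530/620 nm. IC50 came from a 4-parameter fit, geometric mean.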

CWR22R = assay: Antiproliferative activity against human 22Rv1 cells assessed as reduction in cell growth incubated for 96 hrs by propidium iodide based 2D monolayer assay; conditions: 22Rv1, 96 h; summary of the method: as §1
LNCaP = assay: Antiproliferative activity against human LNCAP cells assessed as reduction in cell growth incubated for 96 hrs by propidium iodide based 2D monolayer assay; summary of the method: as §1
VCaP = assay: Antiproliferative activity against human VCaP cells assessed as reduction in cell growth incubated for 96 hrs by propidium iodide based 2D monolayer assay
Summary of the method: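 VCaP cells in RPMI 1640 with 10% FCS at 37 °C, 5% CO2, seeded 4,000–20,000 cells/well and left 24 h before dosing. Compounds from DMSO stocks were diluted in half-log steps in medium, 10 concentrations 0.0032–100 μM, triplicate wells, max 0.3% DMSO. After 96 h, cells were washed, stained with 7 μg/ml propidium iodide plus 0.1% Triton X-100 for 1–2 h at room temperature, and fluorescence read at ex 530/em 620 nm.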

SMILES	IC50 (DU-145) [µM]	IC50 (CWR22R) [µM]	IC50 (LNCaP) [µM]	IC50 (VCaP) [µM]
CC(O)(CS(=O)(=O)c1cccc(OC(F)(F)F)c1)C(=O)Nc1ccc(S(F)(F)(F)(F)F)cc1 (racemic)	26.5	22.4	21.7	23.7
CC(O)(CS(=O)(=O)c1cccc(OC(F)(F)F)c1)C(=O)Nc1cccc(S(F)(F)(F)(F)F)c1 (racemic)	31.5	20.1	15.1	20.2
